Screening results from PubChem BioAssay.
E coli WT exp – blocks growth of wild type E. coli BW25113 | OD600 absorbance | growth inhibition, % at 100 µM | 98,000 tested, 0.15% active | AID 710;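 active means growth inhibition above about 50% at one test dose, limit read from the data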;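 further: growth measured after 20 h incubation at 37 °C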
DAT uptake mod – human DAT dopamine uptake with cocaine, either direction; B-score at 10 µM; LLC-PK1 hDAT cells, [14C]-dopamine uptake with cocaine IC80; actives deviate in either direction; Q01959; 110,000 tested, 1.3% active;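 active means Z score or B-score, a plate-position-corrected score, falls beyond the plate's 99.7% confidence bounds, in either direction; inactive means both scores lie inside the 99.7% bounds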;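 further: scored against the spread of the other compound wells on the same plate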
PostGolgi ctrl – inhibits growth of the yeast control strain; 98,000 tested, 5% active; AID 738; inhibition, % at 10 µM; efflux-deficient yeast background strain, growth absorbance A615, 16 h
PostGolgi yeast – growth inhibition of a yeast mutant, post-Golgi transport screen; post-Golgi transport phenotypic cell assay; inhibition, % at 10 µM; 98,000 tested, 0.9% active; AID 739;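 further: yeast cells grown in 1536-well plates; yeast grown about 18 h at 30C before absorbance read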
D1 allo mod – allosteric modulators of human D1 dopamine receptor; HEK293 D1, CRE-luciferase, dopamine EC30 potentiation; actives deviate in either direction; 58,000 tested, 5.9% active; P21728; AID 641; B-score at 10 µM;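 active means luminescence count or its row- and column-corrected plate score outside the 99.7% band of the plate's sample wells, on either side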
Target sequence (P21728 whole entry, looked up): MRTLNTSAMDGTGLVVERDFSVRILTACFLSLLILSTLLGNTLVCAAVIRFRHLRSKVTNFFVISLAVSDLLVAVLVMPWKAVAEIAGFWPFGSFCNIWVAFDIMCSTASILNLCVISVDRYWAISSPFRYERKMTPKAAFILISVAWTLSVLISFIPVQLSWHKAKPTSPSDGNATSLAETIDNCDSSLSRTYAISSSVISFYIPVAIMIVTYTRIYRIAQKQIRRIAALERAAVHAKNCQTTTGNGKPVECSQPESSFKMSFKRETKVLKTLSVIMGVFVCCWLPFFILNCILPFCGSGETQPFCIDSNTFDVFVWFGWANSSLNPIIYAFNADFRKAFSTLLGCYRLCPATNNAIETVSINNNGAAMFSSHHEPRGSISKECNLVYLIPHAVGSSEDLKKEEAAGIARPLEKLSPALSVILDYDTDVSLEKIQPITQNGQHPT
tolC growth inh – growth inhibitors of E. coli BW25113 tolC mutant; OD615; growth inhibition, % at 10 µM (by protocol); 65,000 tested, 2.2% active; AID 573;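 active means growth inhibition at or above a cutoff equal to the mean over every tested compound plus 3 SD, cut at about 60% in these data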;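 further: growth measured after 20 h incubation at 37 °C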
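Test system: E. coli BW25113 ΔtolC::kan bacteria; incubation: 37 °C, 20 h exposure; medium: LB broth supplemented with 50 µg/mL kanamycin; read-out basis: percent growth inhibition; signal: A615 absorbance measurement; compound: 10 µM final, single dose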
Starred values were filed as active, the others as inactive; . = no result given. The list is not random: actives were taken first. Their share in the collection is about 9.3%. Unless noted, no stated cut-off is given here; in the data, active means inhibition above about 30%; inactive means the rest.

SMILES	E coli WT exp	DAT uptake mod	PostGolgi ctrl	PostGolgi yeast	D1 allo mod	tolC growth inh
COc1cccc(OCCCCCCN2CCOCC2)c1	-1.0	0.3	21.1	45.1*	.	.
COc1ccc(CN(C(=O)Cc2cccs2)C(C(=O)NC2CCCC2)c2ccncc2)cc1 (stereo not drawn)	3.0	-0.0468	2.2	38.3*	.	.
CCOC(=O)C1CCCN(Cc2sccc2C)C1 (stereo not drawn)	9.0	0.314	11.9	-8.9	.	.
CC(C)(C)c1cnnn1-c1ccc(NC(=O)c2ccc(Br)o2)cc1	12.0	1.2	44.5*	4.9	.	20.5
Cc1ccc([N+](=O)[O-])cc1NC(=O)CN1CCC(C)CC1	19.0	.	7.8	1.4	.	.
c1ccc(-n2ncc3c(NCC4CCCO4)ncnc32)cc1 (stereo not drawn)	-10.0	1.72	6.6	-8.3	.	8.9
CC(C)CNc1nc(Oc2ccc(=O)n(-c3ccccc3)n2)nc(N2CCOCC2)n1	-1.0	-0.014	11.9	-2.7	.	4.4
CCOC(=O)N1CCC(=NNS(=O)(=O)c2cccc([N+](=O)[O-])c2)CC1	0.0	-1.04	6.8	-0.6	.	.
COc1ccc(-c2nn3c(-c4ccncc4)nnc3s2)cc1OC	.	.	.	.	1.03	-9.2
O=C(NCCOc1ccccc1)c1ccc2c(c1)OCO2	9.0	0.252	3.8	5.0	-7.5*	0.0
Cn1c(SC/C=C/c2ccccc2)nnc1-c1ccco1	5.0	-0.336	30.3*	4.4	-1.04	-6.5
CCc1nc(SCC(=O)N2CCC(C)CC2)c2c(=O)n(C)c(=O)n(C)c2n1	-9.0	1.43	2.6	-3.6	0.0315	9.4
COC(=O)[C@@]1(Cc2ccc(F)cc2)[C@H]2c3cc(C(=O)N(C)C)n(Cc4nc5ccccc5[nH]4)c3C[C@H]2CN1C(=O)c1ccccc1	.	1.25	.	.	.	.
Cc1cccc2cc(-c3nc4c(C)cccn4c3NCc3ccco3)c(=O)[nH]c12	-1.0	0.176	56.2*	44.3*	.	.
Cc1ccc(N2C(=O)CC(Sc3ncn[nH]3)C2=O)cc1C (stereo not drawn)	4.0	-3.08*	3.3	-4.4	.	.
CCC(C(=O)OC)n1cnc2c(cnn2-c2ccc(Cl)cc2)c1=O (stereo not drawn)	-2.0	-0.428	40.8*	1.0	.	0.5
COc1ccc(N2CCN(C(c3nnnn3CCc3ccccc3)C(C)C)CC2)cc1 (stereo not drawn)	-6.0	-0.605	34.9*	8.8	-1.34	14.3
CCCS(=O)(=O)N1CCCC(C(=O)NCCCN(Cc2ccccc2)C(C)C)C1 (stereo not drawn)	2.0	.	1.7	-1.5	-0.784	-21.5
Cc1[nH]c(=O)[nH]c(=O)c1S(=O)(=O)NCC12CC3CC(CC(C3)C1)C2	4.0	0.0649	43.4*	-1.8	-0.175	-4.3
O=c1cc(-c2ccccc2Cl)oc2c(NS(=O)(=O)c3ccccc3OC(F)(F)F)ccc(O)c12	.	-1.01	.	.	.	.
COc1ccc(C2N(S(=O)(=O)c3ccccc3)CCN2S(=O)(=O)c2ccc(C)cc2)cc1 (stereo not drawn)	-14.0	0.0261	25.0	0.9	.	.
CCCN(CCC)c1nc(Cl)nc(NCc2ccco2)n1	-4.0	0.45	38.4*	20.9	.	.
C=CCOC(=O)C1=C(C)Nc2ncnn2C1c1cccs1 (stereo not drawn)	-1.0	-1.07	14.7	31.0*	.	.
CC1CC(C)CN(c2ncnc3c2cnn3-c2ccc(Cl)cc2)C1 (stereo not drawn)	-13.0	-0.724	9.1	9.5	-1.03	58.3
CCN1C(=O)N(C)C(N(O)C(=O)NC)C1(C)C (stereo not drawn)	-5.0	0.0112	4.6	-2.6	-0.426	-17.2
SMILES	E coli WT exp	DAT uptake mod	PostGolgi ctrl	PostGolgi yeast	D1 allo mod	tolC growth inh
Cc1cccc(/C=N\NC(=O)c2sccc2-n2cccc2)c1	5.0	1.34	3.7	-2.9	.	.
CC(=O)OCc1nc2ccccc2s1	4.0	0.0439	14.8	-15.8	.	.
O=C(On1c(-c2ccccc2)nc2ccccc2c1=O)c1ccco1	-10.0	0.581	11.6	20.2	-3.44*	-14.9
O=C(NCCc1cccs1)C12CN(Cc3ccccc3)CC1C(c1cccc([N+](=O)[O-])c1)=NO2 (stereo not drawn)	-6.0	0.745	-2.6	-8.3	.	.
CC(=O)c1ccccc1Oc1nc(CN2CCOCC2)nc2scc(-c3cccs3)c12	-18.0	0.82	42.4*	-2.8	0.0201	11.4
O=C(NCc1ccc2c(c1)OCO2)c1nnc(Cc2ccc(Cl)cc2)o1	.	.	.	.	-0.26	2.8
Cc1cc(/C=N/n2cnnc2)c(C)n1-c1ccc(OCc2ccccc2F)cc1	-6.0	1.34	64.6*	7.2	-2.53	43.5
CC1Cc2nc(SCC(=O)Nc3nc4ccccc4s3)n(C)c(=O)c2S1 (stereo not drawn)	-5.0	0.504	29.6	2.7	.	.
NCc1ccc(-c2nc3ccccc3o2)cc1	.	.	.	.	-0.758	-5.4
Cc1cc2n(n1)C(c1c[nH]c3ccccc13)Nc1ccccc1-2 (stereo not drawn)	11.0	2.62	55.4*	10.9	0.871	31.8
COc1cc(CNCCc2c[nH]c3ccccc23)ccc1OCc1ccccc1F	32.0	2.46*	5.1	-3.8	.	.
CCCS(=O)(=O)N1CCCC(C(=O)NCCCN(C)Cc2ccccc2)C1 (stereo not drawn)	1.0	-0.0881	38.9*	5.0	-0.507	-33.0
COc1ccc2cc(CCNC(=O)c3ccc(Br)o3)c(=O)[nH]c2c1	-1.0	0.291	99.3*	12.6	-0.0139	42.0
O=S(=O)(c1ccc(NC2CCCc3ccccc32)nc1)N1CCOCC1 (stereo not drawn)	-3.0	-0.0322	11.3	-9.2	0.0276	5.6
Cn1c(Cn2c(=O)sc3ccccc32)nnc1SCC(=O)NC1CCCC1	-16.0	7.56*	11.1	-0.2	0.0231	-14.3
CCN(CC)CC(=O)n1c2c(c3ccccc31)CCCC2	11.0	-0.113	0.9	-5.8	-0.327	-1.9
O=C(Nc1ccccc1N1CCN(c2ccc(F)cc2)CC1)c1ccccc1	2.0	-1.7	0.0	8.9	-1.04	11.0
COc1ccc(OCC(=O)N2CCN(C(=O)COc3ccc(Br)cc3)CC2)cc1	7.0	-0.705	40.7*	-9.6	0.335	-1.9
CC(C)(C)n1nc2c(c1NC(=O)c1cccc(C(F)(F)F)c1)CS(=O)C2 (stereo not drawn)	-3.0	-0.75	9.8	5.2	-0.35	-19.1
Nc1cccc2nc3ccccc3cc12	57.0*	0.853	14.5	9.4	.	.
COc1ccc(N2CCN(C(c3cc(OC)ccc3OC)c3nnnn3CC3CCCO3)CC2)cc1 (stereo not drawn)	.	0.181	.	.	.	.
COC(=O)c1cc(CN2CCN(c3ccccc3C)CC2)ccc1O	3.0	-0.0358	33.0*	-1.4	.	.
NC(=O)c1c(NC(=O)CSc2nnc(-c3ccccc3)n2CC2CCCO2)sc2c1CCC2 (stereo not drawn)	4.0	2.67*	16.3	13.0	.	0.5
CC1=C(C(=O)OCc2ccccc2)C(c2cccnc2)c2c(n(C)c(=O)n(C)c2=O)N1 (stereo not drawn)	-2.0	0.722	10.5	-1.8	.	.
